Data on 2 compounds can be found in ChEMBL document CHEMBL3526072 (Drug Metab Dispos, 2011).

Data set [1] in a line: Cmax in streptozotocin-induced diabetes mellitus model of Sprague-Dawley rat portal vein plasma at 10 mg/kg, po. Type of data set: ADME, organism-based. Set-up: dose 10 mg/kg, route oral.
Data set [2] can be described thus: Tmax in streptozotocin-induced diabetes mellitus model of Sprague-Dawley rat at 10 mg/kg, po. To be noted: in vivo. Type of data set: ADME, organism-based. On the set-up: dose 10 mg/kg, route oral.
Data set [3] can be described thus: AUC (0 to 90 mins) in streptozotocin-induced diabetes mellitus model of Sprague-Dawley rat portal vein plasma at 10 mg/kg, po. The format is ADME, organism-based. Set-up: time < 1.5 hr, dose 10 mg/kg, route oral.
A short description of data set [4]: Tmax in Sprague-Dawley rat portal vein plasma at 10 mg/kg, po. The format is ADME, organism-based. Set-up: dose 10 mg/kg, route oral.
Data set [5] can be described thus: Tmax in streptozotocin-induced diabetes mellitus model of Sprague-Dawley rat portal vein plasma at 10 mg/kg, po. Type of data set: ADME, organism-based. Set-up: dose 10 mg/kg, route oral.
Data set [6] in a line: Cmax in Sprague-Dawley rat portal vein plasma at 10 mg/kg, po. Type of data set: ADME, organism-based. On the set-up: dose 10 mg/kg, route oral.
In data set [7] the test system is Intestine. The data set can be described thus: Decrease of CYP3A2 level in streptozotocin-induced diabetes mellitus model of Sprague-Dawley rat intestine by Western blot analysis. The format is ADME. In short, it runs like this: (§1)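 Rats from the STZ 65 mg/kg i.p. protocol versus citrate-treated age-matched controls, day 35. Hepatic microsomes or duodenal and jejunal homogenates (20 µg protein) run on 10% SDS-PAGE and probed with mouse anti-rat CYP3A1 monoclonal and rabbit anti-rat CYP3A2 polyclonal antibodies; band densitometry expressed relative to controls; mean ± S.D., four rats.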

The nature of data set [8]: Tmax in Sprague-Dawley rat at 10 mg/kg, po. To be noted: in vivo. Set-up: dose 10 mg/kg, route oral. The format is ADME, organism-based.
In data set [9] the test system is Liver. The experiment in a line: Increase of CYP3A1 level in streptozotocin-induced diabetes mellitus model of Sprague-Dawley rat liver by Western blot analysis relative to wild type rat. The format is ADME, tissue-based. The method in brief: as §1
A short description of data set [10]: AUC (0 to 90 mins) in Sprague-Dawley rat portal vein plasma at 10 mg/kg, po. The format is ADME, organism-based. Set-up: time < 1.5 hr, dose 10 mg/kg, route oral.
In data set [11] the test system is Intestine. The experiment in a line: Decrease of CYP3A1 level in streptozotocin-induced diabetes mellitus model of Sprague-Dawley rat intestine by Western blot analysis. The format is ADME. In short, it runs like this: as §1
In data set [12] the test system is Liver. The data set can be described thus: Increase of CYP3A2 level in streptozotocin-induced diabetes mellitus model of Sprague-Dawley rat liver by Western blot analysis relative to wild type rat. The format is ADME, tissue-based. In short, it runs like this: as §1
Background: Immunoblotting shows a protein as a band on a membrane.

The test system of data set [13] is Rattus norvegicus. The experiment in a line: Ratio of compound AUC to verapamil AUC in streptozotocin-induced diabetes mellitus model of Sprague-Dawley rat treated with 10 mg/kg, po of verapamil. Type of data set: ADME, organism-based. On the set-up: dose 10 mg/kg, route oral. To be noted: in vivo.
Data set [14] concerns Rattus norvegicus. The data set can be described thus: Ratio of compound AUC to verapamil AUC in Sprague-Dawley rat treated with 10 mg/kg, po of verapamil. The note with it: in vivo. Type of data set: ADME, organism-based. Set-up: dose 10 mg/kg, route oral.

The structures appear in SMILES notation.

What is called Cmax is the peak of the concentration-time curve. As usually defined, the Tmax is the time from dosing to the highest level. For orientation: AUC(0-t) means the area under the concentration-time curve up to a stated or last time point. The low end stands for less exposure, the high end for more exposure. `COc1ccc(CCN(C)CCCC(C#N)(c2ccc(OC)c(OC)c2)C(C)C)cc1OC` (centres undefined): the values for the Cmax in [1] and in data set [6] were 5830 ng/mL and 1440 ng/mL, respectively. Further, the Tmax in data set [2] is 21.7 min; in data set [4] it was 37.5 min; in data set [5], 30 min; in data set [8] it was 34 min. The area under the curve AUC(0-t) at 1.5 h in [3] was 7030 ng·h/mL; in data set [10], 1460 ng·h/mL. In addition, the Activity entry in the data set on Intestine [7] is recorded as “Toxic”; in the data set with Liver [9] it was 50%; in the data set on Intestine [11], “Toxic”; in the data set on Liver [12] it was 151%.

As to `COc1ccc(CCNCCCC(C#N)(c2ccc(OC)c(OC)c2)C(C)C)cc1OC.Cl` (centres undefined), the entries for the “Ratio AUC” value with Rattus norvegicus [13] and in the data set on Rattus norvegicus [14] were 0.43 and 0.69, respectively.
